Published values from different studies.
Compare with care: the assays were run in different laboratories.
Target: Serine/threonine-protein kinase 35 (STK35, Homo sapiens, UniProt Q8TDR2)

Cn1nc(C(F)(F)F)cc1-c1cnc(N2CCc3cc(S(=O)(=O)Nc4c(F)cc(Cl)cc4F)cc(N4CCCC4=O)c32)nc1  remaining binding (cell-free assay; competition with immobilised ligand; 1 µM): 100%
C[C@H]1CCN(c2nccc(-c3cnn4ncccc34)n2)C1  remaining binding (binding; 1 µM): 100%
COc1cc(-c2cn(C3CCc4c(F)cccc4N(CC(F)(F)F)C3=O)nn2)ccc1-n1cnc(C)c1 (stereo not shown)  remaining binding (cell-free assay; competition with immobilised ligand; 1 µM): 100%
CC1CCCN1c1nccc(-c2cnn3ncccc23)n1 (stereo not shown)  remaining binding (binding; 1 µM): 88%
COc1ncc2cc3ccccc3nc2c1C#N  remaining binding (cell-free assay; competition with immobilised ligand; 5 µM): 98%
CCN1CCN(Cc2ccc(C(=O)Nc3ccc(C)c(Oc4ccc5c(c4)CC(=O)N5)c3)cc2C(F)(F)F)CC1  remaining binding (binding; competition with immobilised ligand; 1 µM): 72%
C[C@@H](c1ccc(-n2cnc3c(N)ncnc32)cc1)N1CCc2nn(C)c(Cc3ccccc3)c2C1=O  remaining binding (binding; competition with immobilised ligand; 0.1 µM): 83%
CC1=C(C#N)[C@@H](c2ccc3[nH]nc(C)c3c2)C(C#N)=C(c2ccc(Cl)cc2)N1  remaining binding (cell-free assay; competition with immobilised ligand; 1 µM): 100%
COc1cnc(Nc2cccc(S(N)(=O)=O)c2)nc1N1CCN(c2ccccc2)CC1  remaining binding (binding; competition with immobilised ligand; 1 µM): 100%
CCOC(=O)c1cc2cc(-c3cc(C(=O)NCc4ccc(C(=O)O)cc4)nn3C)ccc2[nH]1  remaining binding (cell-free assay; competition with immobilised ligand; 0.1 µM): 94%
c1cnn2ncc(-c3ccnc(N4CCC45COC5)n3)c2c1  remaining binding (binding; 1 µM): 100%
O=C(Nc1c[nH]nc1C(=O)NC1CCNCC1)c1cc(F)cc(F)c1  remaining binding (binding; competition with immobilised ligand; 1 µM): 100%
O=C(NCCCN1CCOCC1)c1ccc(Nc2nccc(-c3cc4ccccc4s3)n2)cc1  remaining binding (binding; competition with immobilised ligand; 1 µM): 92%
CN(C(=O)c1ccccc1)c1cc(N(C)c2ccc3c(c2)CCc2ccc(C(=O)NCCN4CCOCC4)cc2C3=O)ccc1F  remaining binding (cell-free assay; competition with immobilised ligand; 1 µM): 100%
CN(C)c1ncc(F)c(-c2cnn3ncccc23)n1  remaining binding (binding; 1 µM): 100%
FC(F)(F)Oc1cccc(-c2cnc3ccc(-c4ccncc4)nn23)c1  remaining binding (binding; competition with immobilised ligand; 5 µM): 100%
F[C@@H]1CCN(c2nccc(-c3cnn4ncccc34)n2)C1  remaining binding (binding; 1 µM): 100%
CCC(=O)N[C@H]1CC[C@@H](C(=O)N(C)c2ccc(-c3nc4ccccc4o3)cc2)C1  remaining binding (cell-free assay; competition with immobilised ligand; 1 µM): 88%
O=C(NCCCN1CCOCC1)c1ccc(Nc2ncc(Cl)c(-c3ccc(Cl)s3)n2)cc1  remaining binding (binding; competition with immobilised ligand; 1 µM): 100%
N[C@@H]1CCN(c2nccc(-c3cnn4ncccc34)n2)C1  remaining binding (binding; 1 µM): 100%
O=C(Nc1cccnn1)N1CCC(=Cc2cccc(Oc3ccc(C(F)(F)F)cn3)c2)CC1  remaining binding (cell-free assay; competition with immobilised ligand; 1 µM): 100%
Cc1cnc(Nc2ccc(C(=O)N3CCC(N4CCCC4)CC3)cc2)nc1-c1cc2ccccc2s1  remaining binding (binding; competition with immobilised ligand; 1 µM): 79%
